# Assay results gathered from unrelated publications.
# Matrix: plasma
Compound,species,route,dose,setting,AUC(0-inf)
C[C@H]1[C@@H](O)O[C@@H]2O[C@@]3(C)CC[C@H]4[C@H](C)CC[C@@H]1[C@@]24OO3,male Sprague-Dawley rat,oral,10 mg/kg,,271 ng·h/mL
COc1ccc(N(Cc2csc(-c3ccccc3)n2)C(=O)CCCCCC(=O)NO)cc1,female Sprague-Dawley rat,intravenous,5 mg/kg,,30.7 ng·h/mL
C=CC(=O)N1CCC([C@@H]2CCNc3c(C(N)=O)c(-c4ccc(Oc5ccccc5)cc4)nn32)CC1,Sprague-Dawley rat,oral,16 mg/kg,,1460 ng·h/mL
C[C@H]1Oc2cc(cnc2N)-c2c(nn(C)c2C#N)CN(C)C(=O)c2ccc(F)cc21,male Sprague-Dawley rat,oral,10 mg/kg,single dose,3840 ng·h/mL
COc1nc(-c2cccc(-c3ccccc3)c2C)ccc1CNCCNC(=O)CCCCCCCCCCC(=O)N1CCN(CCNC(=O)c2cc3c(=O)n4cccc(C)c4nc3n(CCc3cccs3)c2=N)CC1,male Sprague-Dawley rat,intravenous,2 mg/kg,,1640 ng·h/mL
CONC(=O)c1cccc2c1cc(C)n2-c1nc2c(c(NCc3ccccc3)n1)CCCN2,male Sprague-Dawley rat,oral,10 mg/kg,single dose,38.9 ng·h/mL
O=C1CCC(N2Cc3cc(C4CCN(Cc5ccccc5)CC4)ccc3C2=O)C(=O)N1 (stereo not shown),male Sprague-Dawley rat,intravenous,1 mg/kg,,325 ng·h/mL
CNC(=O)c1cc(Oc2ccc(NC(=O)Nc3ccc(Cl)c(C(F)(F)F)c3)cc2)ccn1,male Sprague-Dawley rat,oral,100 mg/kg,single dose,18400 ng·h/mL
COc1cc(-c2cc(C(C)=O)n3ccccc23)c(OC)cc1Cn1ccnc1,male Sprague-Dawley rat,intravenous,5 mg/kg,,4300 ng·h/mL
Cn1c(=O)c2[nH]cnc2n(C)c1=O,male Sprague-Dawley rat,intravenous,11.25 mg/kg,,32700 ng·h/mL
CC(=O)O[C@@H]1CC[C@@]2(C)[C@@H](CC[C@]3(C)[C@@H]2C(=O)C=C2[C@@H]4[C@@H](C)[C@H](C)CC[C@]4(C)CC[C@]23C)[C@@]1(C)C(=O)O,female Wistar rat,oral,1 mg/kg,single dose,50200 ng·h/mL
C[C@@]12C[C@@]3(O)O[C@@H](O1)[C@]1(COC(=O)c4ccccc4)[C@H]3C[C@@]12O[C@@H]1O[C@H](CO)[C@@H](O)[C@H](O)[C@H]1O,male Sprague-Dawley rat,oral,80 mg/kg,,4.33 ng·h/mL
Cc1nc(Nc2ncc(C(=O)Nc3c(C)cccc3Cl)s2)cc(N2CCN(CCO)CC2)n1,male Sprague-Dawley rat,oral,5 mg/kg,single dose,0.199 µM·h
